Test [1] concerns COS-7. The test can be described thus: CyclicAMP production in untransfected COS-7 cell control. It counts as functional. In outline: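 Non-transfected COS-7 cells grown in DMEM/10% FBS at 37 °C, 5% CO2. Preincubated 30 min at 37 °C in serum-free DMEM/25 mM HEPES pH 7.5, then given 10 μM compound plus 0.24 mM IBMX and 0.1 μM propranolol for 20 min. cAMP in cold 5% TCA extract quantified by RIA, pmol/min/well.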

The target in test [2] is Beta-3 adrenergic receptor (Homo sapiens) (UniProt P13945). The test can be described thus: Beta adrenergic activity as cAMP production in human Beta3 adrenergic receptor expressing COS-7 cells with propranolol. It counts as functional, cell-based. In outline: (§1)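 COS-7 cells in DMEM/10% FBS at 37 °C, 5% CO2, lipofected with human β3-receptor plasmid at 70-80% confluence, then grown 24 h. Cells preincubated 30 min at 37 °C in serum-free DMEM/25 mM HEPES pH 7.5, then exposed 20 min to 10 μM compound with 0.24 mM IBMX, with or without 0.1 μM propranolol. cAMP in TCA extract measured by RIA, expressed as pmol/min/well.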
Beta-3 adrenergic receptor (Homo sapiens), sequence (P13945 whole entry, looked up): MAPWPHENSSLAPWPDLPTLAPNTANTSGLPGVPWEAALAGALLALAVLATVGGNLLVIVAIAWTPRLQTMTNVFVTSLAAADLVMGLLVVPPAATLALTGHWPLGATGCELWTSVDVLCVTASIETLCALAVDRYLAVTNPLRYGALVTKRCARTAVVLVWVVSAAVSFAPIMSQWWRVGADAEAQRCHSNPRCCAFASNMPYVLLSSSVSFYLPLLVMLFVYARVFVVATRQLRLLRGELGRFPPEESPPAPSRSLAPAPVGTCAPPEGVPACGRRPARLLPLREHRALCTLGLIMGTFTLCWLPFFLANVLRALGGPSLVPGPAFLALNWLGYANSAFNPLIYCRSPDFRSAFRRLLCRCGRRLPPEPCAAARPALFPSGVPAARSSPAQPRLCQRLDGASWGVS
On the technique in general: Cyclic AMP is a second messenger, typically raised through Gs and lowered through Gi signalling.

Test [3] shares this target. The test is described as follows: Beta adrenergic activity was determined by measuring cAMP production on human Beta3 adrenergic transfected COS-7 cells. It counts as functional, cell-based. In outline:
as §1

For test [4], the species on record is Bos taurus. The test can be described thus: Oxidation was assessed indirectly by measuring bovine serum albumin(BSA) thiol protection from the formation of thiobarbituric acid reactive substances (TBARs) by TBARs test at 100 uM. Format: functional.
For test [5], the species on record is Bos taurus. The test can be described thus: Oxidation was assessed indirectly by measuring bovine serum albumin(BSA) thiol protection from the formation of thiobarbituric acid reactive substances (TBARs) by TBARs test at 500 uM. It counts as functional.
The species named for test [6] is Bos taurus. The test is described as follows: Oxidation was assessed indirectly by measuring bovine serum albumin thiol protection by using Ellman''s test at 1 mM. Format: functional. In a few lines: (§2)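 Hydroxyl radicals from Fenton reaction (Fe2+/H2O2) oxidize BSA. Remaining thiols measured by Ellman's test. Compound present at the stated concentration. Reported as % protection relative to Trolox. Mean ± SEM of three experiments, ANOVA (p < 0.05).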
For orientation: DTNB colorimetry detects thiols as they appear.

Test [7] is filed under the species Bos taurus. The test is described as follows: Oxidation was assessed indirectly by measuring bovine serum albumin (BSA) thiol protection from the formation of thiobarbituric acid reactive substances (TBARs) by TBARs test at 10 uM. It counts as functional.
Test [8] is filed under the species Bos taurus. The test is described as follows: Oxidation was assessed indirectly by measuring bovine serum albumin thiol protection by using Ellman''s test at 500 uM. It counts as functional. In outline:
as §2

Test [9] is filed under the species Bos taurus. The test can be described thus: Oxidation was assessed indirectly by measuring bovine serum albumin (BSA) thiol protection from the formation of thiobarbituric acid reactive substances (TBARs) by TBARs test at 100 uM. It counts as functional.
Test [10] is filed under the species Bos taurus. The test can be described thus: Oxidation was assessed indirectly by measuring bovine serum albumin (BSA) thiol protection from the formation of thiobarbituric acid reactive substances (TBARs) by TBARs test at 500 uM. It counts as functional. In outline:
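Plasma lipid peroxidation induced by Fenton-generated hydroxyl radicals (Fe2+/H2O2), with compound at the stated concentration. Thiobarbituric acid reactive substances quantified. Expressed as % protection relative to Trolox. Mean ± SEM, three experiments, ANOVA (p < 0.05).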

The species named for test [11] is Bos taurus. The test can be described thus: Oxidation was assessed indirectly by measuring bovine serum albumin(BSA) thiol protection from the formation of thiobarbituric acid reactive substances (TBARs) by TBARs test at 10 uM. Format: functional.
For test [12], the species on record is Bos taurus. The test can be described thus: Oxidation was assessed indirectly by measuring bovine serum albumin (BSA) thiol protection by using Ellman''s test at 500 uM. Format: functional. In outline: as §2
The species entered for test [13] is Bos taurus. The test is described as follows: Oxidation was assessed indirectly by measuring bovine serum albumin (BSA) thiol protection by using Ellman''s test at 1 mM. Format: functional. In a few lines: as §2

For the molecule `Cc1c(C)c2c(c(C)c1O)CCC(C)(COc1ccc(NCC(O)COc3cccc4[nH]c5ccccc5c34)cc1)O2` (stereo not given), the cAMP production in [1] turned out to be 31.5 pmol/min/well. In test [2], this molecule had a cAMP production (pM min-1 well-1) of 22.3.
Consider `CC(C)(C)c1cc(CCCOc2ccc(NCC(O)COc3ccc4cccnc4c3)cc2)cc(C(C)(C)C)c1O` (stereo not given), for which the cAMP production (pM min-1 well-1) was found to be 97.4 in [3] and 21.4 in test [2]. Moreover, the cAMP production in test [1] worked out at 23.3 pmol/min/well.
Consider `COc1ccccc1OCCNCC(O)COc1cccc2[nH]c3ccccc3c12` (stereo not given) [CARVEDILOL], for which the Protection in test [4] is reported as -0.6%; in test [5], 6.2%; in test [6], -88.6%; in [7], 1%; in [8], 20%.
In the case of `Cc1c(C)c2c(c(C)c1O)CCC(C)(COc1ccc(NCC(O)COc3cccc4cnccc34)cc1)O2` (stereo not given), the cAMP production (pM min-1 well-1) in [3] turned out to be 142; in test [2] it was 41.6. In addition, the Protection amounted to 49.3% in [9]; 115.2% in [6]; 94.4% in [10]; 39.4% in test [7]; 54.8% in test [8]. Besides, the cAMP production in test [1] was 28.7 pmol/min/well.
As for `Cc1c(C)c2c(c(C)c1O)CCC(C)(COc1ccc(NCC(O)COc3cccc4ncccc34)cc1)O2` (stereo not given), the Protection in test [4] amounted to 64.6%; in test [5] it was 78.2%; in test [6], 82.9%; in [11], 37.8%; in test [8] it was 49.2%. Moreover, the cAMP production (pM min-1 well-1) in [3] turned out to be 103; in [2], 28.6. The molecule further had a cAMP production in [1] of 26.8 pmol/min/well.
As for `Cc1c(C)c2c(c(C)c1O)CCC(C)(C(=O)O)O2` (stereo not given) [TROLOX], the Protection in [4] was 7.6%; in test [5], 64.8%; in test [6] it was 75.2%; in [7] it was -21.4%; in test [8] it was 31.4%.
Regarding `Cc1c(C)c2c(c(C)c1O)CCC(C)(COc1ccc(NCC(O)COc3cccc4[nH]c5ncccc5c34)cc1)O2` (stereo not given), the Protection was found to be 53.6% in test [9], 75.5% in test [10] and 44.3% in test [7].
Turning to `CC(C)(C)c1cc(CCCOc2ccc(NCC(O)COc3ccc4ccncc4c3)cc2)cc(C(C)(C)C)c1O` (stereo not given), in test [1], the cAMP production is 26.9 pmol/min/well. This molecule also registered a cAMP production (pM min-1 well-1) in [2] of 23.9.
For the molecule `CC(C)(C)c1cc(CCCOc2ccc(NCC(O)COc3cccc4cnccc34)cc2)cc(C(C)(C)C)c1O` (stereo not given), the cAMP production (pM min-1 well-1) in test [3] was 130; in [2], 76.3. The Protection in [9] is reported as 32.8%; in [10], 49.3%; in test [7], 43.6%. The molecule further yielded a cAMP production in test [1] of 24.9 pmol/min/well.
`CC(C)(C)c1cc(CCCOc2ccc(NCC(O)COc3cccc4ncccc34)cc2)cc(C(C)(C)C)c1O` (stereo not given): the Protection was determined as 47.3% in [12]; 120.3% in test [13]; 33.3% in [9]; 50.4% in test [10]; 30.3% in test [7]. Besides, the cAMP production in test [1] turned out to be 21.6 pmol/min/well.
Take `Cc1c(C)c2c(c(C)c1O)CCC(C)(COc1ccc(NCC(O)COc3ccc4ccncc4c3)cc1)O2` (stereo not given): the cAMP production in [1] was 33 pmol/min/well. The cAMP production (pM min-1 well-1) in test [2] was 33.2.

The values are drawn from ChEMBL document CHEMBL1135374, “New series of aryloxypropanolamines with both human beta(3)-adrenoceptor agonistic activity and free radical scavenging properties” (2002).
